Here are results for three molecules from article PMC6620733 (Biochemistry, 2019).

SMILES strings stand for the structures. Read-outs that look alike come from different tables or passages of the source.

Experiment [1] concerns the target T1, full-length Munc13-1 (Rattus norvegicus, UniProt Q62768). Briefly: In vitro [3H]PDBu binding assay, full-length Munc13-1.
In another experiment the target is Munc13-1 C1 domain WT (Rattus norvegicus, UniProt Q62768). Briefly: In vitro [3H]PDBu binding assay, isolated Munc13-1 C1 domain. The conditions noted are these: for affinity better than that of PDBu: isolated C1 domain; for Kd: read-out: Kd for PDBu.
The next experiment has as its target Munc13-1 C1 W22A mutant (Rattus norvegicus, UniProt Q62768, W588A). Briefly: In vitro [3H]PDBu binding assay, Munc13-1 C1 domain W22A. The conditions noted are these: for decrease in affinity of W588A (W22A) mutant C1 domain versus WT: 100% PS.
Experiment [2] deals with T2, Munc13-1 (Rattus norvegicus, UniProt Q62768). Format: cell-based. The conditions noted are these: HT22 cells, 0–2 μM, 5 min, confocal. Summed up: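 HT22 cells are seeded on coverslips at 6 × 10^4/well and, at 70–80% confluency, transfected with Munc13-1-GFP (Lipofectamine, antibiotic-free DMEM). They are exposed to 0.1–2 μM test compound for 5 min, then fixed in 4% PFA for 10 min and imaged by confocal at 63×. Read-out is the ratio of mean membrane intensity (outer 300 nm) to whole-cell intensity. Statistics use two-way ANOVA with Tukey.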

In experiment [3] the target is T2, Munc13-1. In words: Cell fractionation and Western blot of HT22 cells expressing GFP-tagged Munc13-1. It is filed as cell-based. The conditions noted are these: 1 μM, 5 min, cell fractionation and immunoblot. Summed up:
(§1)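 Transfected HT22 cells (DMEM, 10% FBS, 70–80% confluent, Lipofectamine, antibiotic-free medium) express GFP-Munc13-1 or GFP-bMunc13-2 and are treated with 1 μM test compound. A kit separates the fractions: cytosolic buffer spin at 500g, 5 min; pellet in membrane buffer, 4 °C, 10 min, then 3000g, 5 min. 40 μg protein is run on 4–15% SDS–PAGE (membrane samples unheated). Probes are anti-GFP 1:500, Na,K-ATPase and β-actin 1:2000, with infrared detection.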

In another experiment the target is Munc13-1^H567K (Rattus norvegicus, UniProt Q62768, H567K). It is filed as cell-based. The conditions noted are these: HT22 cells, 0–2 μM, 5 min. Summed up:
(§2)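 Fixed-cell confocal: HT22 cells in DMEM with 10% FBS and 2 mM glutamine are seeded on coverslips 24 h before transfection. At 70–80% confluence they are transfected (Lipofectamine 3000) with GFP-tagged mutant Munc13-1 plasmid in antibiotic-free medium. Treatment with test compound or PMA at 0.1–2 μM, then fixation in 4% PFA for 10 min and imaging at 63×. Ratio of mean membrane (outer 300 nm) to whole-cell GFP intensity.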

In a further experiment the target is Munc13-1^W588A (Rattus norvegicus, UniProt Q62768, W588A). Format: cell-based. The conditions noted are these: HT22 cells, 1 μM, 5 min. A digest of the protocol:
as §2

In a further experiment the target is Munc13-1 C1 domain (Rattus norvegicus, UniProt Q62768). Format: cell-based. The conditions noted are these: living HT22 cells, 1 μM. Summed up: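 Live-cell imaging, C1 domain: HT22 cells (passages 2–16; high-glucose DMEM, 10% FBS, 2 mM L-glutamine) are transfected with GFP-tagged Munc13-1 C1 domain (X-tremeGENE HP). After 24 h they are moved to phenol red-free DMEM with 1% FBS. Test compound 1 μM is added at time zero, with confocal images every 30 s (488 nm excitation, 500–530 nm emission). Cytoplasm/nucleus intensity ratio is normalized to time zero. 11–16 cells per treatment, three independent experiments; saturated cells excluded.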

Experiment [4] deals with T1, full-length Munc13-1. It is filed as cell-based. Summed up: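 Living HT22 cells (passages 2–16) are transfected with GFP-tagged full-length Munc13-1 (X-tremeGENE HP), then transferred after 24 h into phenol red-free DMEM with 1% FBS. Test compound at 10, 100 or 1000 nM is added at time zero. Confocal imaging every 30 s (488 nm excitation, 500–530 nm emission). Plasma membrane/cytoplasm mean intensity ratio is normalized to time zero. 5–9 cells per concentration, three independent experiments; saturated cells excluded.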

The target of another experiment is ubMunc13-2 (Rattus norvegicus, UniProt Q62769). Briefly: Translocation of GFP-tagged ubMunc13-2 in living HT22 cells. Format: cell-based. The conditions noted are these: living HT22 cells, 10, 100, 1000 nM, 0–15 min. Summed up:
(§3)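 GFP-tagged bMunc13-2 or ubMunc13-2 is expressed in living HT22 cells (passages 2–16, X-tremeGENE HP transfection). Imaging is in phenol red-free DMEM with 1% FBS, 24 h post-transfection. Test compound at 10, 100 or 1000 nM is added at time zero, with confocal frames every 30 s (488/500–530 nm). Plasma membrane/cytoplasm ratio is normalized to time zero. bMunc13-2: 3–6 cells per concentration; ubMunc13-2: 5–9 cells; three independent experiments.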

Experiment [5] deals with T3, bMunc13-2 (Rattus norvegicus, UniProt Q62769). Briefly: Translocation of GFP-tagged bMunc13-2 in living HT22 cells. The conditions noted are these: living HT22 cells, 10, 100, 1000 nM, 0–15 min. Format: cell-based. Summed up:
as §3

Another experiment deals with PKCδ (Homo sapiens, UniProt Q05655). Briefly: Translocation of GFP-tagged PKCδ in living HT22 cells. It is filed as cell-based. A digest of the protocol:
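For PKCδ, living HT22 cells (passages 2–16) transiently express GFP-tagged PKCδ (X-tremeGENE HP). After 24 h, medium is changed to phenol red-free DMEM with 1% FBS. Test compound at 10, 100 or 1000 nM is added at time zero, with confocal imaging every 30 s (488 nm excitation, 500–530 nm emission). Nuclear membrane/cytoplasm intensity ratio is normalized to time zero. 4–7 cells per concentration, three independent experiments.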

Experiment [6] deals with T3, bMunc13-2. Format: cell-based. The conditions noted are these: HT22 cells, immunoblotting (1 μM) and confocal microscopy (0–2 μM), 5 min. A digest of the protocol:
as §1
A general note: A western blot detects proteins with antibodies after separation by electrophoresis.

Experiment [7] has as its system endogenous Munc13-1 in HT22 cells. In words: Expression of endogenous Munc13-1 in differentiated HT22 cells. It is filed as cell-based, mouse. The conditions noted are these: 24 h. A digest of the protocol: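 Endogenous protein by Western blot: HT22 cells are differentiated in NeuroBasal medium with […], cAMP, L-glutamine and antibiotics. At 48–72 h after day 0, test compound is added at 0.1 or 0.5 μM for 24 h. Lysis in modified RIPA with protease/phosphatase inhibitors, sonication, 14000g 30 min at 4 °C. 7.5–10% SDS–PAGE, nitrocellulose, 2.5% BSA block. Anti-Munc13-1 1:500 and β-actin 1:5000, HRP secondary, ECL. Densitometric Munc13-1:β-actin ratio.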

The subject of experiment [8] is endogenous Munc13-1 in primary hippocampal neurons. In words: Expression of endogenous Munc13-1 in primary hippocampal neurons. Format: cell-based. The conditions noted are these: mouse primary hippocampal neurons, 0.1 or 0.5 μM, 24 h. A digest of the protocol:
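Hippocampi come from E18 mouse pups and are dissociated with trypsin/EDTA (20 min, 37 °C). Cells are plated at 8 × 10^4/well on poly-D-lysine coverslips in B-27 medium, and 7–8-day cultures are treated with 0.1 or 0.5 μM for 24 h. Cells are fixed in 4% PFA for 15 min and stained overnight at 4 °C with anti-Munc13-1 1:500, Tuj1 1:1000 and DAPI. Cytosolic Munc13-1 is measured by confocal in 3 wells × 3 cells per group.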

[9] abbreviates: read-out: Kd for PDBu, 100:0 PS/PC.

T3 sequence (Q62769 1-1985 isoform Q62769-2): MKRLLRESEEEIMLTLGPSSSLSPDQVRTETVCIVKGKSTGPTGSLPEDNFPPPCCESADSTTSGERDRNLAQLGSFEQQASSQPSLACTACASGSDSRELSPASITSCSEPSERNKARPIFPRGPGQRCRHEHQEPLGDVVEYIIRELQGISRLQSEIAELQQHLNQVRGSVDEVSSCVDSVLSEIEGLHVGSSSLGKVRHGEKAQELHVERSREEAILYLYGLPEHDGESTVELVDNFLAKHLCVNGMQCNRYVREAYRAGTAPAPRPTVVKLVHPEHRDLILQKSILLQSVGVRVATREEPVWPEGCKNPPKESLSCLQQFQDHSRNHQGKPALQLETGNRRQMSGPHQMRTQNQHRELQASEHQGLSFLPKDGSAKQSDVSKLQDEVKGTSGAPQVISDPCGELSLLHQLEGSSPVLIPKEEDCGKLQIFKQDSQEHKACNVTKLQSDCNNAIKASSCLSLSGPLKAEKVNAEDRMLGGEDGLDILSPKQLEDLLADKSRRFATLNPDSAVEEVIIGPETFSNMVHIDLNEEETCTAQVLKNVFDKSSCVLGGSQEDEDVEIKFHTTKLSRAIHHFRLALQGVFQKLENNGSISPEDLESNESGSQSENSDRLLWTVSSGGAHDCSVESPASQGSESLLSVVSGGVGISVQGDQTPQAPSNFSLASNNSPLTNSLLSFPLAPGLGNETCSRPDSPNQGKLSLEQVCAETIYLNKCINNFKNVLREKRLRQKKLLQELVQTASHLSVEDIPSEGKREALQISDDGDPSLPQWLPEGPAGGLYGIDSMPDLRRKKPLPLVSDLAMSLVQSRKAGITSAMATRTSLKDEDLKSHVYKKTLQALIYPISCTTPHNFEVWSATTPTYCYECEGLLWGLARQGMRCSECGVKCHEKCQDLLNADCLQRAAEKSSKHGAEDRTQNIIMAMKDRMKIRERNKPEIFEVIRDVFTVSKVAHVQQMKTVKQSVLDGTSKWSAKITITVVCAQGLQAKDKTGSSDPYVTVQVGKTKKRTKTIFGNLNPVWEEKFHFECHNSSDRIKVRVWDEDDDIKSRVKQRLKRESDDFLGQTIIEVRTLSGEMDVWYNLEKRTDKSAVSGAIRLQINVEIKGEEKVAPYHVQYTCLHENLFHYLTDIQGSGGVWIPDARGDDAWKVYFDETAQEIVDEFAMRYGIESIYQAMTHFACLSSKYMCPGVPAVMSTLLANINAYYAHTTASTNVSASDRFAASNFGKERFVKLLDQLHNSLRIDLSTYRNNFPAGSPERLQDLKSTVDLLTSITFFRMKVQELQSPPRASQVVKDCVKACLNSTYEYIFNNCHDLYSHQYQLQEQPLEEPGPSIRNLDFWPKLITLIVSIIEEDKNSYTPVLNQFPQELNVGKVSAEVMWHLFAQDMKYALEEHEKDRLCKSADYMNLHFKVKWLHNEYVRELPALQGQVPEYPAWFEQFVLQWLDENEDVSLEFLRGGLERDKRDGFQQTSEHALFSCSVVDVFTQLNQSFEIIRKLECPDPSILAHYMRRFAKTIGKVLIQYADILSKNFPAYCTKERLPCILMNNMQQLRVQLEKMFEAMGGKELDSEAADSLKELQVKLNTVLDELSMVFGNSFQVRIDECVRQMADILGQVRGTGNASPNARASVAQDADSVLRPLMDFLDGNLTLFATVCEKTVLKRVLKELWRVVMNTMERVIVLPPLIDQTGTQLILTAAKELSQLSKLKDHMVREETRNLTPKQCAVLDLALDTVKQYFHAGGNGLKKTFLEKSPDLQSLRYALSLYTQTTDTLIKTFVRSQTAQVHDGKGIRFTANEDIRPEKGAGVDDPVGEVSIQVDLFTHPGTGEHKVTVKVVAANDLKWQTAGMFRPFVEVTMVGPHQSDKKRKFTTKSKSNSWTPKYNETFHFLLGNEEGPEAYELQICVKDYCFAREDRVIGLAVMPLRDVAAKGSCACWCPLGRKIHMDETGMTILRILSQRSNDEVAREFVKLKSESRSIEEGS
Sequence of PKCδ (Q05655 whole entry): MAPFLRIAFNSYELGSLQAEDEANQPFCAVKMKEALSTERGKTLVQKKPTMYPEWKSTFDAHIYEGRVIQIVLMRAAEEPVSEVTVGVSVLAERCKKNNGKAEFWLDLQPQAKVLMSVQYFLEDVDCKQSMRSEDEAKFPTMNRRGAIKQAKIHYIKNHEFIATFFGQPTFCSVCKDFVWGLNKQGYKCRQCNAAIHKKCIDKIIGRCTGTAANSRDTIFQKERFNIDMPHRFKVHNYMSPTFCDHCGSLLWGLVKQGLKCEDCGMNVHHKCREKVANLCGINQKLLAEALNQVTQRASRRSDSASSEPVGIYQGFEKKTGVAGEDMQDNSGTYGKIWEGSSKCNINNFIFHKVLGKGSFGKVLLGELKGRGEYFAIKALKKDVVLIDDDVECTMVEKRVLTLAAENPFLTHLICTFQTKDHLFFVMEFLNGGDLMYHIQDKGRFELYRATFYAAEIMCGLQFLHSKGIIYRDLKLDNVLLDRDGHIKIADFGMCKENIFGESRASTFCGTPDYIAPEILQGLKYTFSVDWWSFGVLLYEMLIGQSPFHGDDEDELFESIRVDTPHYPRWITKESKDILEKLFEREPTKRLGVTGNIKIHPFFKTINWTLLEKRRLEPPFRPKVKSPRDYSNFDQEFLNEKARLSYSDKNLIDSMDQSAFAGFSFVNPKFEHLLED

One may read the Ki as a dissociation constant, usually derived from enzyme kinetics or from competition with a known ligand. For `CCC/C=C/C=C/C(=O)O[C@H]1/C(=C/C(=O)OC)C[C@H]2C[C@H]([C@@H](C)O)OC(=O)C[C@H](O)C[C@@H]3C[C@H](OC(C)=O)C(C)(C)[C@](O)(C[C@@H]4C/C(=C/C(=O)OC)C[C@H](/C=C/C(C)(C)[C@]1(O)O2)O4)O3` [bryostatin 1], the inhibition constant (Ki) on full-length Munc13-1 [1] came out at 0.45 ± 0.04 nM; at Munc13-1 C1 domain WT (Ki for bryostatin 1, 5:95 PS/PC, 100 μg/mL lipid, 0.1 mM Ca2+, 100 nM [3H]PDBu), 22.8 ± 1.8 nM; on Munc13-1 C1 domain WT (Ki for bryostatin 1, 20:80 PS/PC, 100 μg/mL lipid, 0.1 mM Ca2+, 100 nM [3H]PDBu), 22.7 nM; on Munc13-1 C1 domain WT (Ki for bryostatin 1, 100:0 PS/PC, 100 μg/mL lipid, 0.1 mM Ca2+, 100 nM [3H]PDBu), 8.07 ± 0.9 nM; at Munc13-1 C1 W22A mutant, 54 ± 12 nM. Also, the “affinity better than that of PDBu” value was “approximately 15 fold” on full-length Munc13-1 [1] (full-length Munc13-1, 100% PS); 15 fold on Munc13-1 C1 domain WT (100% PS); 3 fold at Munc13-1 C1 domain WT (lower PS concentrations). The “decrease in affinity of W588A (W22A) mutant C1 domain versus WT” value on Munc13-1 C1 W22A mutant was 6.6 fold. For the same molecule, the “translocation of Munc13-1 to the plasma membrane” value at Munc13-1 [2] was “induced translocation of Munc13-1 to the plasma membrane”. Further, the “transfer of Munc13-1 to membrane fraction” value on Munc13-1 [3] is recorded as “caused Munc13-1 to transfer to the membrane fraction”. On Munc13-1^H567K, the “translocation (localization change) of Munc13-1 H567K” value is reported as “no significant changes in localization”. The “translocation of full-length Munc13-1 W588A” value at Munc13-1^W588A is given as “translocation was lost”. At Munc13-1 C1 domain, the “translocation of GFP-C1 domain” value is listed as “translocated within 5–20 min from the nucleus to internal membranes but not to the plasma membrane”. Besides, the “stimulation of translocation at 100 nM as fraction of that caused by 1000 nM” value worked out at 30% on full-length Munc13-1 [4] (Munc13-1, 15 min value) and 63% at PKCδ (PKCδ, 15 min value). On full-length Munc13-1 [4] (living HT22 cells, 1 μM), the “translocation of full-length Munc13-1” value is recorded as “translocated to the plasma membrane”. For the same molecule, at ubMunc13-2, the “translocation of ubMunc13-2” value is reported as “clear translocation”. The “translocation of bMunc13-2” value at bMunc13-2 [5] was “clear translocation”. In addition, the “translocation of PKCδ” value on PKCδ (living HT22 cells, 10, 100, 1000 nM, 0–15 min) is “induces translocation of PKCδ to the nuclear membrane and to internal membranes, rather than to the plasma membrane”. Moreover, the “translocation of GFP-tagged bMunc13-2” value at bMunc13-2 [6] is recorded as “translocation similar to that of GFP-tagged Munc13-1”. Besides, the “level of endogenous Munc13-1 staining” value in experiment [7] (0.1 and 0.5 μM, immunostaining) is reported as “increased with both doses”. The “endogenous Munc13-1 levels by Western blot” value in [7] (0.1 or 0.5 μM) is on record as “increased”. Moreover, the “expression of endogenous Munc13-1 in cytosol” value in experiment [8] is listed as “significantly increased the level of expression of Munc13-1”.
On to `CCCCCCCCCCCCCC(=O)O[C@@H]1[C@@H](C)[C@@]2(O)[C@@H](C=C(CO)C[C@]3(O)C(=O)C(C)=C[C@@H]23)[C@@H]2C(C)(C)[C@]12OC(C)=O` [PMA, phorbol 12-myristate 13-acetate], for which the “translocation of Munc13-1 to the plasma membrane” value at Munc13-1 [2] was “induced translocation of Munc13-1 to the plasma membrane”. Besides, on Munc13-1 [3], the “transfer of Munc13-1 to membrane fraction” value was “caused Munc13-1 to transfer to the membrane fraction”. Also, the “translocation (localization change) of Munc13-1 H567K” value at Munc13-1^H567K is “no significant changes in localization”. The “translocation of GFP-tagged bMunc13-2” value on bMunc13-2 [6] is recorded as “translocation similar to that of GFP-tagged Munc13-1”.
For orientation: Kd means the equilibrium constant for the complex coming apart. For `CCCC(=O)O[C@@H]1[C@@H](C)[C@@]2(O)[C@@H](C=C(CO)C[C@]3(O)C(=O)C(C)=C[C@@H]23)[C@@H]2C(C)(C)[C@]12OC(=O)CCC` [PDBu, Phorbol 12,13-dibutyrate], the dissociation constant Kd worked out at 7.09 ± 0.53 nM on full-length Munc13-1 [1] (setting [9]); 82 ± 15 nM on Munc13-1 C1 domain WT (5:95 PS/PC); 69.5 ± 4.8 nM on Munc13-1 C1 domain WT (20:80 PS/PC); 124 ± 13 nM on Munc13-1 C1 domain WT (100:0 PS/PC); 809 ± 8.1 nM at Munc13-1 C1 W22A mutant (setting [9]). In addition, the Ki on full-length Munc13-1 [1] (read-out: Ki for PDBu, 100% PS, measured in parallel with bryostatin 1) stood at 7.1 ± 0.5 nM; on Munc13-1 C1 domain WT (read-out: Ki for PDBu, PS/PC (20:80, w:w), assayed in parallel), 69.5 ± 4.8 nM; on Munc13-1 C1 domain WT (read-out: Ki for PDBu, PS/PC (100:0)), 124 ± 13 nM. Further, the “decrease in affinity of W588A (W22A) mutant C1 domain versus WT” value on Munc13-1 C1 W22A mutant came out at 6.5 fold. Further, the “effectiveness for inducing translocation relative to bryostatin 1” value at full-length Munc13-1 [4] (living HT22 cells, 1 μM) is recorded as “modestly less effective than was bryostatin 1”.
